Series [1] is described as follows: Dissociation constant was determined. It is filed as physicochemical.
Series [2] addresses T1, Adrenergic receptor alpha-2 (Rattus norvegicus, UniProt P22086+P19328+P22909).
T1 sequence (P22086 whole entry): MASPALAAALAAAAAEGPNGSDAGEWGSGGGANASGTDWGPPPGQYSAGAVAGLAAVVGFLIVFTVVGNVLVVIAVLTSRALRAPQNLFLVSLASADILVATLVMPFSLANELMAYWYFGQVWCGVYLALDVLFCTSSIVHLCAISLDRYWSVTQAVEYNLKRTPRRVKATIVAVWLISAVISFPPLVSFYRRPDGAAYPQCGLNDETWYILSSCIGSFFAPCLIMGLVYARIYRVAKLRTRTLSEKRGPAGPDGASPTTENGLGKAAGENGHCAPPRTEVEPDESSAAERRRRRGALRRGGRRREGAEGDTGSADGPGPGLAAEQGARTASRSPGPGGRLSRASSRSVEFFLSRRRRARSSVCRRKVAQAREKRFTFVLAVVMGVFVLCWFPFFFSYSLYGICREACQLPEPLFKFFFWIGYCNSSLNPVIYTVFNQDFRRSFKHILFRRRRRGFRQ
T1 sequence (P19328 whole entry): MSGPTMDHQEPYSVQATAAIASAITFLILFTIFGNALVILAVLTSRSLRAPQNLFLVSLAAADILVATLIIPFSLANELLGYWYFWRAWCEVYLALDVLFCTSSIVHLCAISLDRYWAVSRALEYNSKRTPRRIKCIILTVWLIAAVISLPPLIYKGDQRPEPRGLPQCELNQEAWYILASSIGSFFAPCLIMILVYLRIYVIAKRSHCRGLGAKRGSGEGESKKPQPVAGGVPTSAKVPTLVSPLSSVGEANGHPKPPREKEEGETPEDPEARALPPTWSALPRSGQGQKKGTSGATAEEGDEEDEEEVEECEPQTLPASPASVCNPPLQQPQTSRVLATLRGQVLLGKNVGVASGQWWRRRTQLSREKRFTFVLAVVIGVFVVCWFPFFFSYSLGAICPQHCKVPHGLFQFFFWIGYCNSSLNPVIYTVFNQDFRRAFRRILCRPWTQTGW
T1 sequence (P22909 whole entry): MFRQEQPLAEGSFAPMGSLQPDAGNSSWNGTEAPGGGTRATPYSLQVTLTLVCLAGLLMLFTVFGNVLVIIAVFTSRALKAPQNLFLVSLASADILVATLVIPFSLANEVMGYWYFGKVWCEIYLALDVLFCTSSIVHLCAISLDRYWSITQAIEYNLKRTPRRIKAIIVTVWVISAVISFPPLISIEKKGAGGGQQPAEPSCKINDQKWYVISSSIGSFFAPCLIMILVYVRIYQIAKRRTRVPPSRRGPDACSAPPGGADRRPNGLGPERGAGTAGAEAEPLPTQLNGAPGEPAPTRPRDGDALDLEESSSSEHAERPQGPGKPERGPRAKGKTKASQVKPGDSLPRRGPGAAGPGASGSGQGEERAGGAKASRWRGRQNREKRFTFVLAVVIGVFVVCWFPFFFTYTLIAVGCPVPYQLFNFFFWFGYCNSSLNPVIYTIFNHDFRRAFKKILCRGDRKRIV
Description: Inhibition of [3H]clonidine binding to Alpha-2 adrenergic receptor. It is filed as protein assay. The method, boiled down: (§1)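 Cortex from male Sprague-Dawley rats, homogenized and washed three times by centrifugation (50000g) in 50 mM Tris·HCl pH 7.7. Incubated with 4.0 nM (final) [3H]clonidine for 30 min at 25 °C. Bound ligand collected by rapid filtration and counted. Nonspecific binding defined with 2 µM phentolamine. Quadruplicates at 5 inhibitor concentrations over a 16-fold range.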

Series [3] in a line: Selectivity was expressed as the ratio is Ki of alpha 2-Adrenoceptor to that of PNMT.
Series [4] addresses T2, Phenylethanolamine N-methyltransferase (Bos taurus, UniProt P10938).
T2 sequence (P10938 whole entry): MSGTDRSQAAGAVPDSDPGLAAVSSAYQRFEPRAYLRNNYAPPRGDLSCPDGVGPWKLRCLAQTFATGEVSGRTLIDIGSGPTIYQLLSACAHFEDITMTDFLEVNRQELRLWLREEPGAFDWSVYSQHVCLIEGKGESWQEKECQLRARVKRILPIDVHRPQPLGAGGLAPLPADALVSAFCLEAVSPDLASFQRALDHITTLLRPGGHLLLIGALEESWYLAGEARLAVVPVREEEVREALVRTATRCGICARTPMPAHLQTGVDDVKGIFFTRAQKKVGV
In words: Inhibition of Phenylethanolamine N-methyl-transferase (PNMT). The method, boiled down:
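Bovine adrenal PNMT, purified through isoelectric precipitation. Radiochemical assay in phosphate buffer pH 8.0 with unlabeled AdoMet plus [methyl-3H]AdoMet, with phenylethanolamine as the variable substrate. Incubated 30 min at 37 °C, then quenched with borate pH 10.0. Product extracted into toluene–isoamyl alcohol (7:3) and scintillation counted. Duplicates at three inhibitor concentrations over a 5-fold range. Ki from hyperbolic fit; mode checked by 1/V vs 1/S plots.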

Series [5] in a line: Selectivity was expressed as the ratio is Ki of alpha 2-Adrenoceptor to tht of PNMT.
The target of series [6] is T1, Adrenergic receptor alpha-2. In words: Ability to inhibit binding of [3H]clonidine at the Alpha-2 adrenergic receptor. It is filed as protein assay. In short, it runs like this: as §1

SMILES strings stand for the structures.

For `Oc1ccc2c(c1)CNCC2`, the pKa in series [1] is 10. In addition, the Ki in series [2] is 2.2 µM. Moreover, the Selectivity ratio in series [3] was 0.85.
As for `NCc1cccc2cc(O)ccc12`, the pKa in series [1] was 10. For the same compound, the inhibition constant Ki came to 2.1 µM in series [2] and 8.4 µM in series [4]. In addition, the Selectivity ratio in series [5] stood at 0.25.
`CS(=O)(=O)Nc1ccc2c(c1)CNCC2` showed a pKa in series [1] of 9. For the same compound, the results for the Ki in series [2] and in series [4] were 11 µM and 48 µM, respectively. In addition, the Selectivity ratio in series [5] came to 0.23.
For `Clc1ccc2c(c1Cl)CNCC2`, the Ki in series [6] was […]; in series [4], 0.2 µM.
`O=S(=O)(Nc1ccc(Cl)cc1)c1ccc2c(c1)CNCC2` showed a pKa in series [1] of 7.8. Further, the inhibitory constant (Ki) in series [2] was 6.3 µM; in series [4], 2.6 µM. Besides, in series [5], the Selectivity ratio worked out at 2.4.
On to `COc1ccc2c(CN)cccc2c1`, for which the figures for the inhibitory constant (Ki) in series [2] and in series [4] were 4.6 µM and 15 µM, respectively. For the same compound, in series [5], the Selectivity ratio was 0.31.
On the same counts, the results for `COc1ccc2c3c(ccc2c1)CCNC3` are 0.84 µM, 1.4 µM and 0.6.
As for `NCc1cccc2ccccc12`, the inhibitory constant (Ki) stood at 1.6 µM in series [2] and 4.7 µM in series [4]. Moreover, the Selectivity ratio in series [5] was determined as 0.34.
Turning to `NS(=O)(=O)c1ccc2c(c1)CNCC2`, the pKa in series [1] turned out to be […]. The compound also came in with a Ki in series [2] of […].
Regarding `CS(=O)(=O)N(c1ccc2c(c1)CNCC2)S(C)(=O)=O`, the inhibition constant Ki in series [2] amounted to 190 µM; in series [4], 4500 µM. For the same compound, the Selectivity ratio in series [5] came to 0.042.
Consider `Oc1ccc2c3c(ccc2c1)CCNC3`, for which the pKa in series [1] came to 10. The results for the inhibition constant (Ki) in series [2] and in series [4] were 0.078 µM and 0.98 µM, respectively. Further, in series [5], the Selectivity ratio came out at 0.08.
On the same counts, the results for `CS(=O)(=O)NCc1ccc2c(c1)CNCC2` are 11.9, 18 µM, 330 µM and 0.055.
The corresponding values for `CNS(=O)(=O)c1ccc2c(c1)CNCC2` are 11.4, 130 µM, 4.6 µM and 28.

One may read the pKa as the negative logarithm of the acid dissociation constant. For orientation: Ki means the dissociation constant of the complex between target and ligand, obtained from inhibition or displacement.

These data come from ChEMBL document CHEMBL1130314, “Examination of the role of the acidic hydrogen in imparting selectivity of 7-(aminosulfonyl)-1,2,3,4-tetrahydroisoquinoline (SK&F 29661) toward inhibition of phenylethanolamine N-methyltransferase vs the alpha 2-adrenoceptor” (J Med Chem, 1997).
